Screens (PubChem BioAssay)
A selection: hits, their analogues and other compounds. The true share with any hit is near 4.4%.
TbMetRS inhib = Trypanosoma brucei MetRS inhibition; inhibition, % at 11.9 µM; hit rate 0.4% among 360,000; purified T. brucei MetRS, ATP depletion, Kinase-Glo luminescence;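 active means inhibition above a per-plate cutoff of the control wells' mean inhibition plus 3 SD, cut at about 5.5% in these data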;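 further: 0% = DMSO wells median and 100% = median of wells with control inhibitor compound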
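Dosing: 11.9 µM compound single dose, 0.9% DMSO; Assay system: purified T. brucei MetRS enzyme; Measured by: Kinase-Glo luciferase luminescence reporting remaining unconsumed ATP; Schedule: 15 min plus 2 h at 25 °C.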
AHR act = activates the human aryl hydrocarbon receptor | P35869 | AHR-responsive luciferase reporter cells, luminescence | activation, % at 5 µM | hit rate 2.5% among 320,000 | AID 2796; in the data active means activation above about 47%;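 further: 0% = vehicle wells and 100% = reference agonist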
MsrA inhibitor = bovine MsrA inhibition; purified bovine MsrA, absorbance read-out; inhibition, % at 15.5 µM; hit rate 0.75% among 360,000; AID 651718;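 further: 0% = vehicle wells with enzyme and 100% = reference inhibitor wells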
bovine MsrA act = activates bovine MsrA enzyme; purified bovine MsrA, absorbance read-out; AID 602163; hit rate 0.3% among 360,000; activation, % at 10.6 µM; in the data active means activation above about 7.5%;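 further: 0% = vehicle and 100% = reference activator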
AI-2 QS modul = modulates the Vibrio harveyi AI-2 quorum sensing system; AID 2094; hit rate 0.4% among 300,000; Vibrio harveyi JMH597 AI-2 luminescence/OD600 ratio, 9 h; stronger effect = lower value; strain lacks LuxN and CqsS sensors; 0 = neutral-control median; activity change, % at 7.5 µM; in the data active means activity change below about -75%, passing the limit was not always enough;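 further: luminescence divided by OD600 gain over 9 h not by final OD600 alone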
HTR2A ag = mouse HTR2A agonism via beta-arrestin recruitment; CHO-K1 mHTR2A beta-arrestin complementation, luminescence; percent of 30 µM serotonin response; hit rate 0.66% among 360,000; AID 624169; activation, % at 7.6 µM; P35363;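 active means activation above a run cutoff, the mean activation of all tested compounds plus 3 SD, cut at about 14% in these data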;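 further: 0% = plate median of compound wells and 100% = 30 µM serotonin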
Target sequence (P35363 whole entry, looked up): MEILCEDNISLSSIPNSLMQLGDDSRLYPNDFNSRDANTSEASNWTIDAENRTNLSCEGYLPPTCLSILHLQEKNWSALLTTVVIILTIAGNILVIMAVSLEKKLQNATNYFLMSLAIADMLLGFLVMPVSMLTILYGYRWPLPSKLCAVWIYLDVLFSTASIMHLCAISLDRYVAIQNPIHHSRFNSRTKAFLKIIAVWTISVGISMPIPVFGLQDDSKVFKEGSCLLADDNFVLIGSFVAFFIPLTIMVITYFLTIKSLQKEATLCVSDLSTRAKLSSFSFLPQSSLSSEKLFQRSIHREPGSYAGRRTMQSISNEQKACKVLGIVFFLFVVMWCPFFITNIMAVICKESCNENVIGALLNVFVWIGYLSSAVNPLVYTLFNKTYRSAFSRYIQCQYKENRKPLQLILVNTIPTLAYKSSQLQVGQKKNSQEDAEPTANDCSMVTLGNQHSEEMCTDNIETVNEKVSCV
TbMetRS confirm = Trypanosoma brucei MetRS inhibition confirmed; T. brucei MetRS enzyme, luminescence (ATP depletion); hit rate 93% among 1,400; shares compounds with TbMetRS inhib; inhibition, % at 11.9 µM; in the data active means inhibition above about 7%
Jurkat tox = Jurkat T cell cytotoxicity for MetRS hits; shares compounds with TbMetRS inhib; Jurkat cells viability, ATP luminescence; hit rate 12% among 1,400; AID 624413; inhibition, % at 8.3 µM; in the data active means inhibition above about 15%;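 further: 0% = vehicle and 100% = reference inhibitor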
TbMetRS FP orth = inhibits T. brucei methionyl tRNA synthetase in orthogonal FP test | shares compounds with TbMetRS inhib | purified T. brucei MetRS, fluorescence polarization | inhibition, % at 11.9 µM | hit rate 44% among 1,400; in the data active means inhibition above about 17%;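 further: 0% = vehicle wells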
MsrA inh confirm = bovine MsrA inhibition, confirmed | shares compounds with MsrA inhibitor | purified bovine MsrA, absorbance read-out | inhibition, % at 15.5 µM | hit rate 41% among 2,300;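 further: coupled to thioredoxin reductase with NADPH and selenocystamine and DMSO as substrate; 0% = vehicle only and 100% = full effect of reference inhibitor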
The depositor's hits bear a star. Unless noted, no stated cut-off is given here; in the data, active means inhibition above about 4.5%; inactive means the rest.

O=C(O)c1cccc(Cn2c(Cl)c(/C=N/NC(=O)c3cc4ccccc4cc3O)sc2=O)c1 was read as TbMetRS inhib 5.7*, AHR act 0.4, MsrA inhibitor 4.9*, bovine MsrA act -6.3, AI-2 QS modul 23.0, HTR2A ag -3.1, TbMetRS confirm 17.8*, Jurkat tox -0.5, TbMetRS FP orth 33.9* and MsrA inh confirm 5.6*.
For O=C(COc1ncnc2ccccc12)Nc1cccc(S(=O)(=O)N2CCOCC2)c1 the results were TbMetRS inhib 2.8, AHR act -1.4, MsrA inhibitor 0.2, bovine MsrA act -0.9, AI-2 QS modul -25.4 and HTR2A ag -1.2.
Screening CCOC(=O)C(/C=C(\C#N)C(=O)OCC)=C(/N)N1CCN(c2ccccc2)CC1 returned TbMetRS inhib 40.5*, AHR act 1.0, MsrA inhibitor 6.8*, bovine MsrA act -2.8, AI-2 QS modul 19.9, HTR2A ag -1.4, TbMetRS confirm 57.6*, Jurkat tox 1.1, TbMetRS FP orth 28.3* and MsrA inh confirm 5.3*.
Cc1ccccc1N/N=C/c1sc(=O)n(Cc2cccc(C(=O)O)c2)c1Cl was read as TbMetRS inhib 0.5, AHR act 3.0, MsrA inhibitor 3.4, bovine MsrA act -6.8, AI-2 QS modul 58.8 and HTR2A ag 0.3.
`COc1ccc(C2(NC(C)=O)CCN(Cc3cccnc3)CC2)cc1` gave TbMetRS inhib 0.1, AHR act 0.6, MsrA inhibitor -0.8, bovine MsrA act -2.4, AI-2 QS modul 18.5 and HTR2A ag 1.0.
COc1ccccc1C(=O)N1CCN(C(=O)[C@H]2O[C@@H](n3ccc(=O)[nH]c3=O)[C@H](O)[C@@H]2O)CC1 was read as TbMetRS inhib -0.3, MsrA inhibitor -0.2, bovine MsrA act -3.4 and HTR2A ag 4.4.
For Cc1cc(N2CCCC2)ccc1NC(=O)COc1cccc(C(F)(F)F)c1 the results were TbMetRS inhib -0.2, AHR act -3.4, MsrA inhibitor -1.7, bovine MsrA act 0.4, AI-2 QS modul 14.1 and HTR2A ag -8.2.
`C(=N\n1cnnc1)/c1nc2ccccc2[nH]1` gave TbMetRS inhib 1.3, AHR act 26.7, MsrA inhibitor 4.9*, bovine MsrA act -3.2, AI-2 QS modul 32.5, HTR2A ag -2.3 and MsrA inh confirm 2.2.
Cc1ccc(-c2n[nH]c(=S)n2/N=C/c2sccc2C)cc1 was read as TbMetRS inhib 0.0, AHR act 31.3, MsrA inhibitor 4.7*, bovine MsrA act 1.4, AI-2 QS modul 21.4, HTR2A ag 7.5 and MsrA inh confirm 2.6.
`C/C(=N\Nc1cc(N2CCOCC2)ncn1)c1cccc([N+](=O)[O-])c1` gave TbMetRS inhib -0.2, AHR act 37.4, MsrA inhibitor 0.0, bovine MsrA act -1.7, AI-2 QS modul 14.1 and HTR2A ag -2.2.
COc1ccc(/C=C/c2cccc[n+]2C)c(O)c1 was read as TbMetRS inhib 0.6, AHR act -3.5, MsrA inhibitor 0.9, bovine MsrA act -3.6, AI-2 QS modul 16.1 and HTR2A ag 0.0.
N#Cc1cc(NC2CCCC2)c([N+](=O)[O-])cc1C#N was read as TbMetRS inhib 0.0, AHR act -4.8, MsrA inhibitor 42.9*, bovine MsrA act -2.5, AI-2 QS modul 27.2, HTR2A ag 7.1 and MsrA inh confirm -0.6.
CS(=O)(=O)c1ccc2nc(NC(=O)c3cccc([N+](=O)[O-])c3)sc2c1 was read as TbMetRS inhib -0.6, AHR act 18.1, MsrA inhibitor 4.3, bovine MsrA act -11.9, AI-2 QS modul 43.7 and HTR2A ag 5.9.
`Cc1ccc2cc(CCNC(=O)C(=O)c3c(C)[nH]c4ccccc34)c(=O)[nH]c2c1` gave TbMetRS inhib 13.4*, AHR act 6.9, MsrA inhibitor 1.0, bovine MsrA act -5.1, AI-2 QS modul 28.9, HTR2A ag 1.2, TbMetRS confirm 30.8*, Jurkat tox 4.6 and TbMetRS FP orth 3.6.
COc1cc(C(=O)N/C(=C\c2cn(C)c3ccccc23)C(=O)NCCN2CCOCC2)cc(OC)c1OC was read as TbMetRS inhib -1.0, AHR act 4.7, MsrA inhibitor 5.3*, bovine MsrA act -5.7, AI-2 QS modul 5.8, HTR2A ag -5.1 and MsrA inh confirm 3.7.
COc1ccccc1C1CC(c2ccc(Cl)cc2Cl)Nc2nc(N)nn21 (centres undefined) was read as TbMetRS inhib 6.6*, AHR act 14.0, MsrA inhibitor 0.0, bovine MsrA act -0.3, AI-2 QS modul 3.9, HTR2A ag 0.9, TbMetRS confirm 14.9*, Jurkat tox 0.3 and TbMetRS FP orth 7.1.
`Cc1cc(/C=C(/C#N)c2nc3ccccc3[nH]2)c(C)n1-c1cc(C(=O)O)cc(C(=O)O)c1` gave TbMetRS inhib 5.8*, MsrA inhibitor 4.9*, bovine MsrA act -5.0, AI-2 QS modul 10.0, HTR2A ag -1.0, TbMetRS confirm 37.3*, Jurkat tox -3.0, TbMetRS FP orth 11.5 and MsrA inh confirm 2.6.
For [S-]c1nnc(-c2ccc(Br)cc2)n1-c1ccccc1.[Zn+2] the results were TbMetRS inhib 0.7, AHR act -1.8, MsrA inhibitor -1.4, bovine MsrA act -2.3, AI-2 QS modul 15.4 and HTR2A ag 3.7.
Screening c1ccc(OCc2nc3ccccc3s2)cc1 returned TbMetRS inhib 0.6, AHR act 16.4, MsrA inhibitor 0.4, bovine MsrA act 3.5, AI-2 QS modul -11.6 and HTR2A ag 1.5.
Screening CC(=O)Oc1ccc2c(=O)c(/C=N/c3cc(=O)[nH]c(=S)[nH]3)coc2c1 returned TbMetRS inhib 8.0*, AHR act 1.5, MsrA inhibitor 5.5*, bovine MsrA act -1.2, AI-2 QS modul 40.8, HTR2A ag -3.0, TbMetRS confirm 13.4*, Jurkat tox 3.1, TbMetRS FP orth 3.3 and MsrA inh confirm 3.6.
`COc1c2c(cc3c1c(=O)c1ccccc1n3C)OCO2` gave MsrA inhibitor 0.4.
For O=[N+]([O-])c1ccc2[nH]c(=S)[nH]c2c1 the results were TbMetRS inhib -0.3, MsrA inhibitor 2.9, bovine MsrA act 2.5 and HTR2A ag -0.5.
